This is an account of results in ChEMBL document CHEMBL3784921, “Mimicking of Arginine by Functionalized N(ω)-Carbamoylated Arginine As a New Broadly Applicable Approach to Labeled Bioactive Peptides: High Affinity Angiotensin, Neuropeptide Y, Neuropeptide FF, and Neurotensin Receptor Ligands As Examples” (J Med Chem, 2016).

SMILES strings stand for the structures. *1 amine or outer side, *2 acyl side, *3 side chain or, on linkers, in order; H or OH if unused. Where a SMILES comes first, the peptide text is derived from it. [ ]: non-standard residue; d: D form. X2 = NCCCCNC(=O)/N=C(\N)NCCC[C@H](N[*:1])C(=O)[*:2]

In data set [1] the target is Neurotensin receptor type 1 (Homo sapiens, UniProt P30989). Description: Displacement of [3H]-{Nomega-[N-(4-propanoylaminobutyl)aminocarbonyl]}Arg-Arg-ProTyr-Ile-Leu-OH Tris(hydrotrifluoroacetate) from NTSR1 in human HT-29 cells after 2 hrs by liquid scintillation counting. Type of data set: cell-based.
Neurotensin receptor type 1, sequence (P30989 whole entry): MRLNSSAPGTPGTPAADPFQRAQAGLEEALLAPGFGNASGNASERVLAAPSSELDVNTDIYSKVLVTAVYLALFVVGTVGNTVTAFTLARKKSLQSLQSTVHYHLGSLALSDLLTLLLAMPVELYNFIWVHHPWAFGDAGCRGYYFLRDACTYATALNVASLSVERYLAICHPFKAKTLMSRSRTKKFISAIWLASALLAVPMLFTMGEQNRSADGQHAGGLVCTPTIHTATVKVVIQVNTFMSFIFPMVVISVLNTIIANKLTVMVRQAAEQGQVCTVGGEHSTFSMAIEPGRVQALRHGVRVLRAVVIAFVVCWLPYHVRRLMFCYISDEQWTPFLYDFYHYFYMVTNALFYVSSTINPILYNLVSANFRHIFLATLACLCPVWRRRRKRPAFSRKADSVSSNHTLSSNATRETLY
A short description of data set [2]: Chemical stability of compound at 120 uM at pH 7 at 21 degC after 24 to 48 hrs by reversed-phase HPLC analysis. Conditions: buffer, pH 7, 120 µM. Format: physicochemical. In a few lines: (§1)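 Peptide incubated in phosphate buffer (PBS), pH 7.0, 21 °C, for 24 or 48 h. Remaining intact peptide assessed by reversed-phase HPLC chromatograms.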
Data set [3] is described as follows: Chemical stability of compound at 150 uM at pH 7 at 21 degC after 24 to 48 hrs by reversed-phase HPLC analysis. Format: physicochemical. The settings on record: buffer, pH 7, 150 µM. In a few lines: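 Peptide incubated in phosphate buffer (PBS), pH 7.0, 21 °C, for 24 or 48 h. Remaining intact peptide assessed from reversed-phase HPLC chromatograms.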
Data set [4] is described as follows: Drug degradation in human HT-29 cells at 50 uM after 2 hrs by reversed-phase HPLC analysis. Type of data set: ADME, cell-based. Conditions: read-out: Drug degradation. Summed up:
(§2)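 Stability tested under binding-assay conditions for up to 6 h: AT1 ligands with CHO-hAT1 cells and NTSR1 ligands with HT-29 cells. Samples analysed by reversed-phase HPLC chromatography.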

The nature of data set [5]: Drug degradation in CHO cells expressing human AT1 receptor at 50 uM after 2 hrs by reversed-phase HPLC analysis. Conditions: chinese hamster, read-out: Drug degradation. Format: ADME, cell-based, Cricetulus griseus. In a few lines: as §2
The nature of data set [6]: Chemical stability of compound at 200 uM at pH 7 at 21 degC after 24 to 48 hrs by reversed-phase HPLC analysis. Format: physicochemical. The settings on record: buffer, pH 7, 200 µM. In a few lines:
as §1

Data set [7] deals with T1, Type-1 angiotensin II receptor (Homo sapiens, UniProt P30556).
T1 sequence (P30556 whole entry): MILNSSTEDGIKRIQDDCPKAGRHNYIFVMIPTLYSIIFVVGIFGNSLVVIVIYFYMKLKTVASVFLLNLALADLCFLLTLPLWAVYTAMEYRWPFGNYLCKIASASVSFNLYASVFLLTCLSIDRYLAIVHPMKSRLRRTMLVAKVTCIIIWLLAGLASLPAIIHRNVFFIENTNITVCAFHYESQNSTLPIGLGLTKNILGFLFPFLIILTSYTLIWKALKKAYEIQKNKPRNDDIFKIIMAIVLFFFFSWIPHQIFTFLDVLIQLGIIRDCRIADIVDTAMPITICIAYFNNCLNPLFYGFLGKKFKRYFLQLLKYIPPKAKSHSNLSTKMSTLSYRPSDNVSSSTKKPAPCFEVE
The experiment in a line: Agonist activity at human AT1 receptor transfected in CHO cells co-expressing Galpha16-mtAEQ assessed as induction of intracellular Ca2+ mobilization by bioluminescence assay. Format: functional, cell-based.

In data set [8] the target is T1, Type-1 angiotensin II receptor. The experiment in a line: Displacement of [3H]-Asp-{Nomega-[N-(4-propanoylaminobutyl)aminocarbonyl]}Arg-ValTyr-Ile-His-Pro-Phe-OH Tris(hydrotrifluoroacetate) from human AT1 receptor transfected in CHO cells co-expressing Galpha16-mtAEQ after 2 hrs by liquid scintillation counting. Format: cell-based.

As for `COc1cccc(OC)c1-c1cc(C(=O)NC2(C(=O)O)C3CC4CC(C3)CC2C4)nn1-c1ccc(C(=O)N(C)CCCN(C)C)cc1C(C)C` (configuration not stated), in data set [1], the half-inhibitory concentration (IC50) is 3.16 nM and affinity was put at a Ki of 1.1 nM. For the molecule `CC[C@H](C)[C@H](NC(=O)[C@H](Cc1ccc(O)cc1)NC(=O)[C@@H](NC(=O)[C@H](CCCN/C(N)=N/C(=O)NCCCCNC(=O)CCCCC[n+]1cc(S(=O)(=O)[O-])ccc1/C=C/c1cc2ccc(N(CC)CC)cc2oc1=O)NC(=O)[C@@H](N)CC(=O)O)C(C)C)C(=O)N[C@@H](Cc1cnc[nH]1)C(=O)N1CCC[C@H]1C(=O)N[C@@H](Cc1ccccc1)C(=O)O.O=C(O)C(F)(F)F.O=C(O)C(F)(F)F.O=C(O)C(F)(F)F`, the Stability result in data set [2] is recorded as “Stable”.

As to `CC[C@H](C)[C@H](NC(=O)[C@H](Cc1ccc(O)cc1)NC(=O)[C@@H]1CCCN1C(=O)[C@H](CCCNC(=N)N)NC(=O)[C@@H](N)CCCN/C(N)=N/C(=O)NCCCCNC(=O)CCCCC[n+]1cc(S(=O)(=O)[O-])ccc1/C=C/c1cc2ccc(N(CC)CC)cc2oc1=O)C(=O)N[C@@H](CC(C)C)C(=O)O.O=C(O)C(F)(F)F.O=C(O)C(F)(F)F.O=C(O)C(F)(F)F`, the Stability result in data set [3] is listed as “Stable”. `CCC(=O)NCCOCCOCCNC(=O)/N=C(\N)NCCC[C@H](N)C(=O)N[C@@H](CCCNC(=N)N)C(=O)N1CCC[C@H]1C(=O)N[C@@H](Cc1ccc(O)cc1)C(=O)N[C@H](C(=O)N[C@@H](CC(C)C)C(=O)O)[C@@H](C)CC`: in data set [4], the metabolised at 2 h, 50 µM was less than 5.5%. On to `CCC(=O)NCCOCCOCCNC(=O)/N=C(\N)NCCC[C@H](NC(=O)[C@@H](N)CC(=O)O)C(=O)N[C@H](C(=O)N[C@@H](Cc1ccc(O)cc1)C(=O)N[C@H](C(=O)N[C@@H](Cc1cnc[nH]1)C(=O)N1CCC[C@H]1C(=O)N[C@@H](Cc1ccccc1)C(=O)O)[C@@H](C)CC)C(C)C`, for which the metabolised at 2 h, 50 µM in data set [5] is less than 5.5%. In the case of `CC[C@H](C)[C@H](NC(=O)[C@H](Cc1ccc(O)cc1)NC(=O)[C@@H]1CCCN1C(=O)[C@H](CCCNC(=N)N)NC(=O)[C@@H](N)CCCNC(=N)N)C(=O)N[C@@H](CC(C)C)C(=O)O`, in data set [4], the metabolised at 2 h, 50 µM is less than 5.5%. As to `CC[C@H](C)[C@H](NC(=O)[C@H](Cc1ccc(O)cc1)NC(=O)[C@@H](NC(=O)[C@H](CCCN/C(N)=N/C(=O)NCCCCNC(=O)CCCCCN1\C(=C/C=C/C=C/C2=[N+](C)c3ccccc3C2(C)C)C(C)(C)c2ccccc21)NC(=O)[C@@H](N)CC(=O)O)C(C)C)C(=O)N[C@@H](Cc1cnc[nH]1)C(=O)N1CCC[C@H]1C(=O)N[C@@H](Cc1ccccc1)C(=O)O.O=C(O)C(F)(F)F.O=C(O)C(F)(F)F.O=C(O)C(F)(F)F.O=C(O)C(F)(F)F.[Br-]`, the Stability entry in data set [2] is given as “Stable”. For `CC[C@H](C)[C@H](NC(=O)[C@H](Cc1ccc(O)cc1)NC(=O)[C@@H](NC(=O)[C@H](CCCN/C(N)=N/C(=O)NCCCCN)NC(=O)[C@@H](N)CC(=O)O)C(C)C)C(=O)N[C@@H](Cc1cnc[nH]1)C(=O)N1CCC[C@H]1C(=O)N[C@@H](Cc1ccccc1)C(=O)O.O=C(O)C(F)(F)F.O=C(O)C(F)(F)F.O=C(O)C(F)(F)F.O=C(O)C(F)(F)F` (H-D[X2]VYIHPF-OH), the Stability result in data set [6] is listed as “Stable”. The EC50 in data set [7] is 1.4 nM. In data set [8], the IC50 was 6.17 nM and the Ki was determined as 2.1 nM.
